Test results reported in ChEMBL document CHEMBL1152870, “Design and synthesis of novel dihydroquinoline-3-carboxylic acids as HIV-1 integrase inhibitors” (Bioorg Med Chem, 2009).

Experiments:
HCT-116 [1] = assay: Cytotoxicity against human HCT116 cells expressing p53 after 72 hrs by MTT assay; type: functional; settings: HCT-116, 72 h
How it was run: (§1)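 HCT116 p53+/+ or p53−/− cells grown as monolayers in RPMI 1640 with 10% FBS and 2 mmol/L L-glutamine at 37 °C, 5% CO2, and used in exponential growth. Cells were seeded, allowed to attach, then exposed continuously to drug for 72 h. DMSO stocks were diluted in medium. MTT (0.5 mg/mL final) was added for 4 h at 37 °C and read at 570 nm. Triplicates; IC50 from log concentration versus % cells killed.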

HCT-116 [2] = assay: Cytotoxicity against p53 deficient human HCT116 cells after 72 hrs by MTT assay; type: functional; settings: HCT-116, 72 h; how it was run: as §1
[3] = biological target: T1, Human immunodeficiency virus type 1 integrase (Human immunodeficiency virus 1, UniProt Q7ZJM1); assay: Inhibition of HIV1 integrase strand transfer activity by PAGE
T1 sequence (Q7ZJM1 whole entry): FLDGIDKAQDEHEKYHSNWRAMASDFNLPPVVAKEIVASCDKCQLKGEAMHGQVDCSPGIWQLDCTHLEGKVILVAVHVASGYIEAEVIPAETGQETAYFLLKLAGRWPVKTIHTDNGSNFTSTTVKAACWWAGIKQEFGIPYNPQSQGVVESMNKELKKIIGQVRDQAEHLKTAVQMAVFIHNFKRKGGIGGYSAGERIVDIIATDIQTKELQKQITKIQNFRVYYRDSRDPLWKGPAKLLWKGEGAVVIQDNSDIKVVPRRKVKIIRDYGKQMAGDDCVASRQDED

[4] = biological target: T1, Human immunodeficiency virus type 1 integrase; assay: Inhibition of HIV1 integrase 3' processing activity by PAGE

SMILES | IC50 [3] | IC50 [4] | CC50 (HCT-116 [1]) | CC50 (HCT-116 [2])
CCOC(=O)c1c(O)c2cc(OC)ccc2n(C)c1=O | > 1000 µM | > 1000 µM | > 10 µM | > 10 µM
CCCCCn1c(=O)c(C(=O)Nc2cc([N+](=O)[O-])ccc2O)c(O)c2ccccc21 | 9 µM | 9 µM | > 10 µM | > 10 µM
Cn1c(=O)c(C(=O)O)c(O)c2cc(Oc3ccccc3)ccc21 | 14 µM | 34 µM | > 10 µM | > 10 µM
CCOC(=O)c1c(O)c2cc(Cc3ccc(F)cc3)ccc2n(C)c1=O | 220 µM | 800 µM | > 10 µM | > 10 µM
O=C(O)C(=O)CC(=O)c1cccn1Cc1ccc(F)cc1 | – | – | > 10 µM | > 10 µM

Further compounds by falling IC50 [3], results first:

IC50 [3] | IC50 [4] | SMILES | CC50 (HCT-116 [1]) | CC50 (HCT-116 [2])
320 µM | 580 µM | COc1ccc2c(c1)c(O)c(C(=O)O)c(=O)n2C | > 10 µM | > 10 µM
110 µM | 275 µM | CCOC(=O)c1c(O)c2cc(Cc3ccccc3)ccc2n(C)c1=O | > 10 µM | > 10 µM
6 µM | 45 µM | Cn1c(=O)c(C(=O)O)c(O)c2cc(Cc3ccccc3)ccc21 | > 10 µM | > 10 µM
5 µM | 92 µM | CCCCCn1c(=O)c(C(=O)O)c(O)c2cc(Cc3ccc(F)cc3)ccc21 | > 10 µM | > 10 µM
0.9 µM | 23 µM | Cn1c(=O)c(C(=O)O)c(O)c2cc(Cc3ccc(F)cc3)ccc21 | > 10 µM | > 10 µM
